Experimental data pooled from the literature.
Each line is one published result; the experiments were not run side by side.
Target: Serine/threonine-protein kinase OSR1 (OXSR1, Homo sapiens, UniProt O95747)

| Compound | observed | method | concentration | remaining binding |
| --- | --- | --- | --- | --- |
| C[C@H](c1ccc(F)cc1)N(Cc1cccc(C(=O)O)c1)C(=O)c1cnc2ccccc2c1 | cell-free assay | competition with immobilised ligand | 1 µM | 100% |
| CN(c1nccc(-c2cnn3ncccc23)n1)C1CC1 | binding |  | 1 µM | 100% |
| O=C(c1ccc(Nc2nccc(-c3cc4ccccc4s3)n2)cc1)N1CCC(N2CCCC2)CC1 | binding | competition with immobilised ligand | 1 µM | 100% |
| COc1cnc(Nc2cccc(S(N)(=O)=O)c2)nc1N1CCN(c2ccccc2)CC1 | binding | competition with immobilised ligand | 1 µM | 90% |
| O=C(Nc1c[nH]nc1C(=O)NC1CCNCC1)c1cc(F)cc(F)c1 | binding | competition with immobilised ligand | 1 µM | 100% |
| CC1CCCN1c1nccc(-c2cnn3ncccc23)n1 (stereo not shown) | binding |  | 1 µM | 100% |
| Cc1cnc(Nc2ccc(C(=O)N3CCC(N4CCCC4)CC3)cc2)nc1-c1cc2ccccc2s1 | binding | competition with immobilised ligand | 1 µM | 81% |
| C[C@H](c1cccc(C#N)c1)n1cc(Cl)cc(C(N)=O)c1=N | cell-free assay | competition with immobilised ligand | 1 µM | 81% |
| COc1ccnn2ncc(-c3ccnc(N(C)C)n3)c12 | binding |  | 1 µM | 87% |
| C[C@@H](c1ccc(-n2cnc3c(N)ncnc32)cc1)N1CCc2nn(C)c(Cc3ccccc3)c2C1=O | binding | competition with immobilised ligand | 0.1 µM | 72% |
| N[C@H]1CCN(c2nccc(-c3cnn4ncccc34)n2)C1 | binding |  | 1 µM | 86% |
| FC(F)(F)Oc1cccc(-c2cnc3ccc(-c4ccncc4)nn23)c1 | cell-free assay | competition with immobilised ligand | 5 µM | 82% |
| O=S(=O)(NC1CCC(c2cc(F)ccc2F)(S(=O)(=O)c2ccc(Cl)cc2)CC1)C(F)(F)F (stereo not shown) | cell-free assay | competition with immobilised ligand | 1 µM | 91% |
| c1cncc(-c2cccc(Nc3nccc(NC4CCCCC4)n3)c2)c1 | binding | competition with immobilised ligand | 10 µM | 100% |
| O=C(Nc1cccnn1)N1CCC(=Cc2cccc(Oc3ccc(C(F)(F)F)cn3)c2)CC1 | cell-free assay | competition with immobilised ligand | 1 µM | 100% |
| C[C@@H]1CCN(c2nccc(-c3cnn4ncccc34)n2)C1 | binding |  | 1 µM | 75% |
| CS(=O)(=O)N1CCCC(NC(=O)[C@H](CCC2CCCCC2)NC(=O)c2ccc(CNc3ncnc4c3nnn4-c3ccccc3)cc2)C1 (stereo partly shown) | cell-free assay | competition with immobilised ligand | 0.1 µM | 100% |
| COc1ncc2cc3ccccc3nc2c1C#N | cell-free assay | competition with immobilised ligand | 5 µM | 100% |
| C[C@@H]1CN(c2cc(-c3nn(C)c4ccc(OC5(C)CC5)cc34)ncn2)C[C@H](C)O1 | cell-free assay | competition with immobilised ligand | 1 µM | 93% |
| CN(C)c1nccc(-c2cnn3ncccc23)n1 | binding |  | 1 µM | 100% |
| O=C(N[C@H]1CCCCC/C=C\C2C[C@@]2(C(=O)O)NC(=O)[C@@H]2C[C@@H](Oc3ccncc3)CN2C1=O)OC1CCCC1 (stereo partly shown) | binding | competition with immobilised ligand | 1 µM | 75% |
| O=C(NCCCN1CCOCC1)c1ccc(Nc2nccc(-c3cc4ccccc4s3)n2)cc1 | binding | competition with immobilised ligand | 1 µM | 77% |
